# What was measured:
# L1210 [1] = test: In vitro inhibition of AdoMetDC derived from L1210 Murine Leukemia Cells.; assay type: functional; settings: Mus musculus, read-out: ID50 (the source's name)
# CCRF-CEM = test: Concentration that causes morphological changes in noninfected CEM-SS cells; assay type: functional; settings: Homo sapiens, read-out: TC50 (the source's name)
# [2] = test system: Trypanosoma brucei rhodesiense; test: Mean survival days against T.b. rhodesiense KETRI 243 tested in mice after intra peritoneal administration at 50 mg/kg for 7 days.
# Mus musculus [3] = test: Number of mice cured to that of 5 treated with the compound at 25 mg/kg for 3 days; assay type: functional
# [4] = test system: Trypanosoma brucei rhodesiense; test: Mean survival days against T.b. rhodesiense KETRI 243 tested in mice after intra peritoneal administration at 50 mg/kg for 7 days.; assay type: functional
# [5] = test system: Trypanosoma brucei brucei; test: Mean survival days against T.b. peritoneal administration at 10 mg/kg for 3 days.; assay type: functional
# A549 [6] = test: In vitro anti Neoplastic Activity against Human non small cell lung carcinoma A549 Cell lines;Value ranges from (3-10).; assay type: functional, cell-based
# In short: (§1)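 SRB growth assay. Cell lines were grown as monolayers in RPMI-1640 with 5% FCS, 5% NuSerum IV, 20 mM HEPES and 2 mM glutamine, and seeded at 400–1200 cells/well. They attached for 15–18 h before drug. Ten concentrations over 5 logs were tested, with final DMSO ≤0.25%. Exposure was 72 h at 37 °C. Cells were TCA-fixed, stained with sulforhodamine B and read at OD 570 nm. IC50 is 50% growth inhibition.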
# A121 [7] = test: In vitro anti Neoplastic Activity against Human ovarian carcinoma A121 Cell lines;Value ranges from (1-30); assay type: functional, cell-based; in short: as §1
# Mus musculus [8] = organism: Mus musculus; test: Number of mice cured to that of 5 treated with the compound for 7 days
# Mus musculus [9] = test: Nnumber of mice cured to that of 5 treated with the compound at 50 mg/kg for 3 days; assay type: functional
# [10] = test system: Human immunodeficiency virus 1; test: In Vitro Anti-HIV activity in CEM cells; assay type: functional, organism-based; settings: Human immunodeficiency virus 1, CCRF-CEM
# In short: (§2)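 Syncytial plaque assay: log-phase CEM-SS cells were PBS-washed and plated at 50 000 per well in serum-free RPMI-1640 on poly-L-lysine-coated wells (30 min, 37 °C). They were inoculated with HIV-1 (60–90 PFU) for 120 min, then overlaid with compound in growth medium (2-fold dilutions, 0.00015–20 μM). A second overlay followed on day 3, with 5 days total. EC50 is 50% inhibition of plaque formation. TC50 is morphological change in noninfected CEM-SS cells.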
# MCF7 [11] = test: In vitro anti Neoplastic Activity against Human Breast adenocarcinoma MCF-7 Cell lines; assay type: functional, cell-based; in short: as §1
# [12] = test system: Trypanosoma brucei brucei; test: In vitro anti trypanosomal activity against Trypanosomal 110 (EATRO)strain; assay type: functional, organism-based
# Mus musculus [13] = test: Number of mice cured to that of 5 treated with the compound at 100 mg/kg for 7 days; assay type: functional
# [14] = test system: Trypanosoma brucei rhodesiense; test: Mean survival days against T.b. rhodesiense KETRI 243 tested in mice after intra peritoneal administration at 25 mg/kg for 7 days.; assay type: functional
# [15] = test system: Trypanosoma brucei rhodesiense; test: In vitro anti trypanosomal activity against Trypanosomal 243 (KETRI)strain; assay type: functional, organism-based
# [16] = test system: Trypanosoma brucei brucei; test: Mean survival days against T.b. brucei LAB 110 EATRO tested in mice administration at 100 mg/kg for 7 days.; assay type: functional
# In short: (§3)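 Female Swiss-Webster mice (20 g) were infected with 2.5×10^5 trypanosomes from a rat infection. Compounds were dissolved in water and given at the stated daily dose by 7 day miniosmotic pumps implanted aseptically. There were 5 mice per group. Viability was checked daily and tail-vein blood smears weekly. The value is mean survival in days. Mice were scored cured if they survived >30 days beyond untreated controls with no parasitemia.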
# Mus musculus [17] = test: Number of mice cured to that of 5 treated with the compound at 10 mg/kg for 3 days; assay type: functional
# [18] = test system: Trypanosoma brucei brucei; test: Mean survival days against T.b. peritoneal administration at 25 mg/kg for 3 days.; assay type: functional
# Mus musculus [19] = test: Number of mice cured to that of 5 treated with the compound at 50 mg/kg for 7 days; assay type: functional
# [20] = test system: Trypanosoma brucei brucei; test: Mean survival days against T.b. peritoneal administration at 50 mg/kg for 3 days.; assay type: functional
# L1210 [21] = test: In vitro Anti Neoplastic Activity against L1210 murine leukemia Cell lines; assay type: functional, cell-based; settings: Mus musculus; in short: as §1
# [22] = test system: Trypanosoma brucei rhodesiense; test: In vitro anti trypanosomal activity against Trypanosomal 243 As 10e-3 (KETRI)strain; assay type: functional, organism-based
# [23] = Differential selectivity as the ratio of TC50 value to that of EC50 value.; assay type: functional; in short: as §2
# Mus musculus [24] = test: Number of mice cured to that of 5 treated with the compound at 25 mg/kg for 7 days; assay type: functional
# MCF7 [25] = test: In vitro anti Neoplastic Activity against Adriamycin resistant Human Breast adenocarcinoma MCF7-Adr Cell lines; assay type: functional, cell-based; in short: as §1
# [26] = test system: Trypanosoma brucei brucei; test: Mean survival days against T.b. brucei LAB 110 EATRO tested in mice administration at 50 mg/kg for 7 days.; assay type: functional; in short: as §3
# [27] = test system: Trypanosoma brucei brucei; test: Mean survival days against T.b. brucei LAB 110 EATRO tested in mice administration at 25 mg/kg for 7 days.; assay type: functional; in short: as §3
# [28] = test system: Trypanosoma brucei rhodesiense; test: In vitro anti trypanosomal activity against Trypanosomal 269 (KETRI)strain; assay type: functional, organism-based
# HT-29 [29] = test: In vitro anti Neoplastic Activity in Human Colon adenocarcinoma HT-29 Cell lines;Value ranges from (3-30).; assay type: functional, cell-based; in short: as §1
# Mus musculus [30] = test: Ratio of number of mice cured to that of total treated with the compound at 25 mg/kg for 3 days; assay type: functional
# MCF7 [31] = test: In vitro Antineoplastic Activity against Adriamycin resistant Human Breast adenocarcinoma MCF7-Adr Cell lines; assay type: functional, cell-based
# [32] = test system: Trypanosoma brucei brucei; test: In vitro antitrypanosomal activity against Trypanosomal 110 (EATRO)strain; assay type: functional, organism-based
# [33] = test system: Trypanosoma brucei rhodesiense; test: Mean survival days against T.b. rhodesiense KETRI 243 tested in mice after intra peritoneal administration at 100 mg/kg for 7 days.; assay type: functional
# A549 [34] = test: In vitro Antineoplastic Activity against Human non small cell lung carcinoma A549 Cell lines; assay type: functional, cell-based
# HT-29 [35] = test: In vitro Neoplastic Anti Activity in Human Colon adenocarcinoma HT-29 Cell lines; assay type: functional, cell-based
# [36] = test system: Trypanosoma brucei rhodesiense; test: In vitro antitrypanosomal activity against Trypanosomal 243 As 10e-3 (KETRI)strain; assay type: functional, organism-based
# MCF7 [37] = test: In vitro Neoplastic Anti Activity against Human Breast adenocarcinoma MCF-7 Cell lines; assay type: functional, cell-based
# [38] = test system: Trypanosoma brucei rhodesiense; test: In vitro antitrypanosomal activity against Trypanosomal 243 (KETRI)strain; assay type: functional, organism-based
# Mus musculus [39] = test: Ratio of number of mice cured to that of total treated with the compound at 25 mg/kg for 7 days; assay type: functional
# Mus musculus [40] = test: Ratio of number of mice cured to that of total treated with the compound at 100 mg/kg for 7 days; assay type: functional
# Mus musculus [41] = test: Ratio of number of mice cured to that of total treated with the compound at 50 mg/kg for 3 days; assay type: functional
# [42] = test system: Trypanosoma brucei rhodesiense; test: In vitro antitrypanosomal activity against Trypanosomal 269 (KETRI)strain; assay type: functional, organism-based
# A121 [43] = test: In vitro Antineoplastic Activity against Human ovarian carcinoma A121 Cell lines; assay type: functional, cell-based
# [44] = test system: Human immunodeficiency virus 1; test: In Vitro Anti-HIV activity of the compound; assay type: functional; settings: read-out: ED50 (the source's name)
# Mus musculus [45] = test: Ratio of number of mice cured to that of total treated with the compound at 50 mg/kg for 7 days; assay type: functional
# Mus musculus [46] = test: Ratio of number of mice cured to that of total treated with the compound at 10 mg/kg for 3 days; assay type: functional
smiles,measurement,setting,value
CC(=O)OC1C(CN(C)C/C=C\CN)OC(n2cnc3c(N)ncnc32)C1OC(C)=O (configuration not stated),IC50,L1210 [1],0.82 µM
same,CC50,CCRF-CEM,12 µM
same,MSD,[2],21.2 days
same,No. of cures,Mus musculus [3],4
same,MSD,[4],21.2 days
same,MSD,[5],17 days
same,IC50,A549 [6],10 µM
same,IC50,A121 [7],30 µM
same,No. cured,Mus musculus [8],0
same,No. of cures,Mus musculus [9],5
same,EC50,[10],0.05 µM
same,IC50,MCF7 [11],51 µM
same,IC50,[12],0.014 µM
same,No. of cures,Mus musculus [13],4
same,MSD,[14],18 days
same,IC50,[15],0.014 µM
same,MSD,[16],26 days
same,No. of cures,Mus musculus [17],4
same,MSD,[18],33 days
same,No. cured,Mus musculus [19],0
same,No. of cures,Mus musculus [19],5
same,MSD,[20],>34 days
same,IC50,L1210 [21],20 µM
same,IC50,[22],0.054 µM
same,Ratio,[23],240
same,No. cured,Mus musculus [24],0
same,No. of cures,Mus musculus [24],5
same,IC50,MCF7 [25],> 100 µM
same,MSD,[26],>34 days
same,MSD,[27],>34 days
same,IC50,[28],0.02 µM
same,IC50,HT-29 [29],30 µM
CN(C/C=C\CN)C[C@H]1O[C@@H](n2cnc3c(N)ncnc32)[C@H](O)[C@@H]1O,No. cured/total,Mus musculus [30],5
same,IC50,MCF7 [31],200 µM
same,IC50,L1210 [1],0.078 µM
same,CC50,CCRF-CEM,< 6.25 µM
same,MSD,[4],31.3 days
same,MSD,[5],12 days
same,IC50,[32],0.1 µM
same,MSD,[33],32 days
same,IC50,A549 [34],3 µM
same,IC50,HT-29 [35],> 100 µM
same,IC50,[36],0.1 µM
same,MSD,[14],31 days
same,IC50,MCF7 [37],> 100 µM
same,IC50,[38],0.04 µM
same,MSD,[18],>34 days
same,No. cured/total,Mus musculus [39],2
same,No. cured/total,Mus musculus [40],4
same,MSD,[20],>34 days
same,No. cured/total,Mus musculus [41],5
same,IC50,[42],0.22 µM
same,IC50,A121 [43],> 100 µM
same,Selectivity,[23],6.7
same,EC50,[44],0.93 µM
same,No. cured/total,Mus musculus [45],2
same,No. cured/total,Mus musculus [46],4
